Assay results as given in PubChem BioAssay AID504383 (The Scripps Research Institute Molecular Screening Center, 2011).
About 1,200 (48%) of roughly 2,500 compounds were called active. So high a share suggests a set chosen from earlier hits. This is one part of the list. A number with no mark means an inactive call.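 The calls were made as follows: active = mean activation above the low control average plus 3 SD, as set in the primary screen (cut at about 12% in these data); inactive = the rest.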

biological target: Troponin I, cardiac muscle (Homo sapiens) + Troponin T, cardiac muscle (Homo sapiens) + Troponin C, slow skeletal and cardiac muscles (Homo sapiens) (UniProt P19429+P45379+P63316); assay: calcium sensitizers of cardiac thin filaments – biochemical, IANBD-TnC fluorescence, triplicate, confirmation (AID 504383); settings: IANBD-labeled cardiac RTF, Ca2+ sensitivity fluorescence; at 7.2 µM; hits give high values; scaled from EC20 to saturating calcium; tested at EC20 calcium, 0.472 mM;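 also: 0% = DMSO at 0.472 mM calcium and 100% = DMSO at 2.9 mM calcium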
Procedure, shortened: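 Material: labelled regulated thin filaments; Reagent: 0.472 mM calcium; Incubation: 15 min compound incubation with filaments at 25 °C; Detection: filament fluorescence intensity; Evaluation: fluorescence increase normalised to calcium controls; Benchmarks: low control EC20 calcium, high control EC100 calcium.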

Structure (SMILES)	activation
O=C(N/C(=C/c1cn(-c2ccccc2)nc1-c1ccccc1)C(=O)N1CCOCC1)c1ccc(Cl)cc1Cl	12.7% (active)
COc1cc(/C=C/C(=O)/C=C(O)/C=C/c2ccc(O)c(OC)c2)ccc1O	287% (active)
O=C1OCC/C1=C\c1ccccc1O	3.58%
C=CCOc1ccc(Br)cc1CNCC	29.4% (active)
CCCCNC(=O)Nc1nnc(-c2ccccc2)o1	10.1%
Cc1cccc(OCc2nn[nH]n2)c1C	9.03%
N=C1/C(=C\c2coc3ccccc3c2=O)C(=O)N=C2SC=CN12	12.3% (active)
Cc1cc(C)c2c(=O)n(-c3ccccc3)[nH]c2n1	10.3%
Cc1cc2nc3c(=O)[nH]c(=S)[nH]c3nc2cc1NC(=O)C(F)(F)F	25.4% (active)
CCC(=O)N1CCN(c2nc(C)nc3sc(C)c(C)c23)CC1	4.34%
COc1ccc(NC(=O)Nc2cccnc2)c(OC)c1	5.8%
CN(N=Nc1nc[nH]c1C(=O)NN)C1CCCCC1	12.9% (active)
Cc1cccn2c(=O)c(/C=C3\SC(=S)NC3=O)c(NCCCN3CCOCC3)nc12	63.9% (active)
CN(C)c1ccc(/C=C/C(=O)c2cccc(Br)c2)cc1	9.43%
N#CC1=C(N)SC(N)=C(C#N)C1CCc1ccccc1	0.43%
CCN(CC)c1ccc2cc(C=O)c(=O)oc2c1	17% (active)
CCOC(=O)/C(C#N)=C\C=C1C=CN(C)C=C1	8.19%
CCOC(=O)/C(C#N)=N\Nc1cc(Cl)ccc1OC	6.36%
O=C(C[n+]1cccc2ccccc21)c1ccccc1	10.7%
COc1ccc(-c2nc(/C=C3\C(C)=Nc4ccccc43)c(O)o2)cc1	12.1% (active)
COCc1cc(=O)[nH]c2cc(NC(=O)C(C)(C)CCl)c(C)cc12	4.59%

Structure (SMILES)	activation
C=CCOc1ccccc1CNc1cccc(F)c1	7.46%
COc1ccc(N2CCN(C(=O)Cn3nnc(-c4ccccc4N)n3)CC2)cc1	46.5% (active)
CN(C)c1ccc(/C=C/c2nc3ccccc3c(=O)n2CCO)cc1	398% (active)
Cc1ccc2c(c1)N(CC(=O)N1CCCc3ccccc31)C(=O)C(C)O2 (stereo not drawn)	21.6% (active)
CCN(CC)c1ccc(/C=c2\sc3nnc(-c4ccccc4Cl)n3c2=O)cc1	72.8% (active)
O=S(=O)(c1ccc(F)cc1)N1CN(Cc2ccco2)c2nc3ccccc3nc21	19% (active)
N#C/C(=C\c1ccc(N2CCCCC2)o1)C(N)=O	11.6% (active)
CCN1/C(=C/c2ccc3cc(C)ccc3[n+]2CC)Sc2ccccc21	68.1% (active)
CCN(CC)CCCNc1ccc2ncn3c4ccc(O)cc4c(=O)c1c23	-1.43%
N#C/C(=C/c1ccc(N2CCOCC2)o1)C(=O)NC1CCCCC1	-0.07%
C#CCN1C(=O)S/C(=C/C=C/c2ccc(N(C)C)cc2)C1=O	9.72%
C=CCn1c(C)c(C(C)=O)c(N2CCN(c3ccccc3)CC2)nc1=S	74.9% (active)
O=C(/C=C/c1ccccc1)N/C(=C/c1ccccc1)C(=O)NCCCO	9.8%
Cc1cc(C=O)c(C)n1-c1ccc(Oc2ccc([N+](=O)[O-])cn2)cc1	4.85%
COc1cc(OC)c(OC)cc1/C=C1\Oc2cc(OCC(=O)N3Cc4ccccc4C[C@H]3C(=O)O)ccc2C1=O	7.71%
NS(=O)(=O)c1ccc(NCc2c(F)cccc2Cl)cc1	45.6% (active)
Cn1cccc1Cc1nnc(SCC(=O)Nc2ccc(F)cc2F)n1-c1ccc(F)cc1	7.53%
CCN(CC)S(=O)(=O)c1ccc2[nH]cc(C(=O)NCCN3CCCCCC3)c(=O)c2c1	34.4% (active)
Nc1c(C(=O)c2cccs2)sc2nsc(SCCN3CCCCC3)c12	-1.4%
CS(=O)(=O)Nc1ccc(C2=NN(C(=O)CCCC(=O)O)C(c3cccs3)C2)cc1 (stereo not drawn)	61.2% (active)
CCn1cc(Cl)c(C(=O)NNC(=O)CCn2cc([N+](=O)[O-])cn2)n1	23.9% (active)

Structure (SMILES)	activation
Cc1nc(NC(=O)C(Cl)Cl)sc1C(=O)N(C)C	8.86%
CCC1OC23CCCCC2C(C#N)(C(=N)O3)C1(C#N)C#N (stereo not drawn)	10.4%
C=CCNc1nnc(SCC(=O)N2CCCCC2)c2ccccc12	15.7% (active)
O=C(O)c1ccc(NC(=S)NC(=O)c2ccc(-c3ccccc3)cc2)cc1	78.4% (active)
O=C1c2cccc3c(O)ccc(c23)C(=O)N1Cc1ccccc1	33.7% (active)
CCC(c1nnnn1C1CCCCC1)N1CCN(C(=O)c2ccco2)CC1 (stereo not drawn)	23.4% (active)
Cc1ccsc1C1C=C(c2cccc(Br)c2)Nc2ncnn21 (stereo not drawn)	1.58%
CC1(C)CC(=O)C(C=Nc2cc(C(=O)c3ccccc3)ccc2N)=C(O)C1	32% (active)
COCCN1C(=O)/C(=C/c2ccc(N3CCCC3)cc2)SC1=S	15.2% (active)
CCN(CC)c1ccc(/C=C/C(=O)c2ccc(Br)cc2)cc1	11.2%
CC(C)CN(C(=O)CCCc1nc2ccccc2c(=O)[nH]1)c1c(N)n(Cc2ccccc2)c(=O)[nH]c1=O	8.94%
CCOC(=O)c1cnc(SC)nc1Oc1cccc(NS(=O)(=O)c2ccc(Cl)cc2)c1	14.8% (active)
N#Cc1ccc(CSc2nnc(-c3cnccn3)o2)cc1	221% (active)
COc1ccccc1N1CCN(C(=O)c2ccc(Cn3c(=O)[nH]c4ccsc4c3=O)cc2)CC1	125% (active)
COc1cc(NC(=O)CSc2nc3ccccc3n2-c2ccccc2)c(C)cc1[N+](=O)[O-]	6.07%
C=CCn1c(SCC(=O)Nc2nccs2)nnc1-c1ccco1	7.96%
C=CCN1C(=O)c2cccc3c(N4CCCCC4)ccc(c23)C1=O	15.9% (active)
CCOc1ccc(NC(=S)c2ccncc2)cc1	6.9%
CCOC(=O)C1(CCc2ccccc2)CCN(C(=O)c2occc2C)CC1	9.68%
Oc1ccc2nnc3c(Br)cnn3c2c1	7.23%
CC(C)N1CC=C2C(C#N)=C(N)C(C#N)(C#N)C(c3ccccc3)C2C1 (stereo not drawn)	6.28%
